ChEMBL document CHEMBL4715802, “Novel Irreversible Agonists Acting at the A Adenosine Receptor” (J Med Chem, 2016)
Calls of active or inactive are those of the source. The rule behind the calls is not given here.

Tests used:
Flp-In-CHO [1] = experiment: Stimulation of ERK1/2 phosphorylation in Flp-In-CHO cells incubated for 5 mins; assay type: cell-based; details: Cricetulus griseus
Procedure, shortened: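 A1AR-FlpInCHO cells were seeded at 4×10^4/well and serum-starved for about 18 h. Cells were stimulated with agonist for 5 min at 37°C, then lysed, and pERK1/2 was detected by SureFire. […] Curves were fitted for pEC50 and Emax. Three experiments in duplicate.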

Adenosine receptor A1 [2] = biological target: T1, Adenosine receptor A1 (Homo sapiens, UniProt P30542); experiment: Irreversible agonist activity at human adenosine A1 receptor expressed in Flp-In-CHO cells assessed as stimulation of ERK1/2 phosphorylation incubated for 5 mins; assay type: cell-based
T1 sequence (P30542 whole entry): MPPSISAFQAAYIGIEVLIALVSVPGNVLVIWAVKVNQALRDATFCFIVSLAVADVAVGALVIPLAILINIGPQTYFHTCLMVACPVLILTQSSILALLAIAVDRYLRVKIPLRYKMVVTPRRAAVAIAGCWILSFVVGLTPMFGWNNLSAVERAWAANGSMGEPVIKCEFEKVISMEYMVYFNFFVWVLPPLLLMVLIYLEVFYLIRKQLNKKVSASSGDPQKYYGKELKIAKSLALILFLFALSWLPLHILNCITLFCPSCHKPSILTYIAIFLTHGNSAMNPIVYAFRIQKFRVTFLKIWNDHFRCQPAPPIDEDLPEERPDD

[3] = biological target: T2, Adenosine receptor A1 (Homo sapiens) (UniProt P30542); experiment: Irreversible agonist activity at human adenosine A1 receptor expressed in Flp-In-CHO cells assessed as induction of positive change of cellular impedance at 1 uM incubated for 2 hrs by xCELLigence real-time cell analysis; assay type: cell-based; details: filed as agonist
T2 sequence (whole entry): T1 sequence (P30542 whole entry)
Procedure, shortened: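 A1AR-FlpInCHO cells were serum-starved for about 18 h and equilibrated for at least 1 h at 37°C. 1 µM agonist or vehicle was added and impedance was recorded at 15 s intervals. […] Three experiments in duplicate.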

Flp-In-CHO [4] = experiment: Effect on forskolin-induced cAMP accumulation in Flp-In-CHO cells incubated for 30 mins by LANCE cAMP detection assay; assay type: functional, cell-based; details: Cricetulus griseus
[5] = biological target: T2, Adenosine receptor A1 (Homo sapiens); experiment: Binding affinity to human adenosine A1 receptor expressed in Flp-In-CHO cell membranes assessed as basal [35S]GTP-gamma-S incorporation level at 10 uM incubated for 40 mins followed by washing by liquid scintillation counting; details: Cell membrane
Procedure, shortened: (§1)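 Membranes were pretreated with 10 µM ligand and washed as for the [3H]DPCPX assay. […] 300 pM [35S]GTPγS was then added for 40 min at 20°C, followed by filtration and counting. Values are normalised to NECA-stimulated vehicle-pretreated membranes.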

[6] = biological target: T2, Adenosine receptor A1 (Homo sapiens); details: Sf9, Cell membrane, filed as agonist, dose 10.0 µM, time 30.0 min
[7] = biological target: T2, Adenosine receptor A1 (Homo sapiens); experiment: Binding affinity to human adenosine A1 receptor expressed in Flp-In-CHO cell membranes assessed as [3H]DPCPX binding level at 10 uM incubated for 1 hr followed by washing by liquid scintillation counting based equilibrium radioligand binding assay; details: Cell membrane
Procedure, shortened: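 Membranes from A1AR-FlpInCHO cells were pre-incubated with 10 µM ligand in PBS with 1 unit ADA for 1 h at 37°C. They were then washed 3× with PBS, with 1 h at 37°C between washes, and resuspended in HME buffer. [3H]DPCPX at 0.1–12 nM was bound for 1 h at 37°C, filtered and β-counted. Nonspecific binding was defined with 1 µM SLV320. Results are expressed as % of buffer-pretreated Bmax, from three experiments in duplicate.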

[8] = biological target: T2, Adenosine receptor A1 (Homo sapiens); experiment: Binding affinity to human adenosine A1 receptor expressed in Sf9 cells assessed protein melting temperature at 10 uM incubated for 30 mins by Thermo-fluor assay; assay type: cell membranes; details: Cell membrane, filed as agonist
Procedure, shortened: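 Human A1AR was purified from Sf9 cells in LMNG/CHS. 0.2 µg receptor was incubated with 10 µM compound for 20 h at 4°C in HEPES pH 7.5 buffer with ADA. CPM dye at 10 µM final was added for 30 min at rt. The sample was heated from 4 to 80°C in 3° steps, holding 90 s each, and fluorescence was read at 380/470 nm to derive Tm. Three experiments in duplicate.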

[9] = biological target: T2, Adenosine receptor A1 (Homo sapiens); experiment: Binding affinity to human adenosine A1 receptor expressed in NECA-pre-treated Flp-In-CHO cell membranes assessed as [35S]GTP-gamma-S incorporation level at 10 uM incubated for 40 mins followed by washing by liquid scintillation counting; details: Cell membrane; procedure, shortened: as §1
[10] = biological target: T2, Adenosine receptor A1 (Homo sapiens); experiment: Irreversible agonist activity at human adenosine A1 receptor expressed in Flp-In-CHO cells assessed as induction of positive change of cellular impedance at 1 uM incubated for 1.5 hrs followed by addition of 1 uM A1AR selective antagonist SLV320 by xCELLigence real-time cell analysis; assay type: cell-based; details: filed as agonist
Procedure, shortened: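 A1AR-FlpInCHO cells were seeded at 4×10^4/well, serum-starved for about 18 h, and equilibrated in the impedance reader for at least 1 h at 37°C. Cells were exposed to 1 µM agonist and impedance was recorded every 15 s. After about 1.5–1.7 h, 1 µM SLV320 was added and recording continued. […] Three experiments in duplicate.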

Adenosine receptor A2b = biological target: T3, Adenosine receptor A2b (Homo sapiens, UniProt P29275); experiment: Irreversible agonist activity at human adenosine A2B receptor expressed in Flp-In-CHO cells assessed as effect on forskolin-induced cAMP accumulation incubated for 30 mins by LANCE cAMP detection assay; assay type: functional, cell-based
T3 sequence (P29275 whole entry): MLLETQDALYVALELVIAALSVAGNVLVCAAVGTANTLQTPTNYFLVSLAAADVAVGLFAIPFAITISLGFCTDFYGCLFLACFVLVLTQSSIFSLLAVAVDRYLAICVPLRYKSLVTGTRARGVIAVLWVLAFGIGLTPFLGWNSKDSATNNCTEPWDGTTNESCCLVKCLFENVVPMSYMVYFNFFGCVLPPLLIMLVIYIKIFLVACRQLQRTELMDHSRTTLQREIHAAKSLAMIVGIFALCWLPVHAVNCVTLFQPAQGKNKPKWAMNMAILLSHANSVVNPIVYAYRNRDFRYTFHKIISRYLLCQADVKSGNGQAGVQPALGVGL
Procedure, shortened: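 A2BAR-FlpInCHO cells in stimulation buffer with rolipram were exposed to agonist with no preincubation, then stopped with ethanol, lysed, and cAMP was detected by LANCE. Three to four experiments in duplicate.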

Adenosine receptor A1 [11] = biological target: T1, Adenosine receptor A1; experiment: Irreversible agonist activity at human adenosine A1 receptor expressed in Flp-In-CHO cells assessed as effect on forskolin-induced cAMP accumulation incubated for 30 mins by LANCE cAMP detection assay; assay type: functional, cell-based
Procedure, shortened: (§2)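 For Gi/o-coupled A1 or A3 FlpInCHO cells, cells were preincubated for 30 min at 37°C in stimulation buffer containing 10 µM rolipram. Agonist (10 pM–10 µM) was then added with 3 µM forskolin for 30 min at 37°C. The reaction was stopped with ethanol, cells were lysed, and cAMP was read by LANCE TR-FRET. Three to four experiments in duplicate.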

Adenosine receptor A3 = biological target: T4, Adenosine receptor A3 (Homo sapiens, UniProt P0DMS8); experiment: Irreversible agonist activity at human adenosine A3 receptor expressed in Flp-In-CHO cells assessed as effect on forskolin-induced cAMP accumulation incubated for 30 mins by LANCE cAMP detection assay; assay type: functional, cell-based
T4 sequence (P0DMS8 whole entry): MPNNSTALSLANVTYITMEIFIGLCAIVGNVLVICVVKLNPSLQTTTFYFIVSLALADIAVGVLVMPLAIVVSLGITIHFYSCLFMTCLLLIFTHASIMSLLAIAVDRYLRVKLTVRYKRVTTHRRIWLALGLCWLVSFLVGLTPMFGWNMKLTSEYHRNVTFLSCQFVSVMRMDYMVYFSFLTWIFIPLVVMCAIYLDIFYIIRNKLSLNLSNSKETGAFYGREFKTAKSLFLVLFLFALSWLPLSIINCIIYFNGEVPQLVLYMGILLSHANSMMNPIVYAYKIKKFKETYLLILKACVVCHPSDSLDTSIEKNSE
Procedure, shortened: as §2, with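 “TR-FRET. […]” for “TR-FRET.”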

Adenosine receptor A2a = Adenosine receptor A2a (Homo sapiens, UniProt P29274); experiment: Irreversible agonist activity at human adenosine A2A receptor expressed in Flp-In-CHO cells assessed as effect on forskolin-induced cAMP accumulation incubated for 30 mins by LANCE cAMP detection assay; assay type: functional, cell-based
Chain of Adenosine receptor A2a (P29274 whole entry): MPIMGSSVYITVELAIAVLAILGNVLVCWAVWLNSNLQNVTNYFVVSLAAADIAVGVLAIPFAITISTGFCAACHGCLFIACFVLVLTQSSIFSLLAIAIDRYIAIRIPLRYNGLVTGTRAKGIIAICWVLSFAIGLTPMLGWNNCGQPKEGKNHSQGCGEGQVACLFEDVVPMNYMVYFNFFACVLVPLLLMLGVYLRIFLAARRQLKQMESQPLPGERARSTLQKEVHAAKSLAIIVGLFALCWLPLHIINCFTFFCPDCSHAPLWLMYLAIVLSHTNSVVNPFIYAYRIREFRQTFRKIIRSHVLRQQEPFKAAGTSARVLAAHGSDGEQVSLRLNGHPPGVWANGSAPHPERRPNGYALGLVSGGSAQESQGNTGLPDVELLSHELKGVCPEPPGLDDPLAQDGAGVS

O=C(NCCCCCCCCCCNc1ncnc2c1ncn2[C@@H]1O[C@H](CO)[C@@H](O)[C@H]1O)C1=CC2C=CC1CC2 (stereo partly drawn)
Activity (Flp-In-CHO [1]): inactive | EC50 (Adenosine receptor A1 [2]): 25.1 nM

CCNC(=O)[C@H]1O[C@@H](n2cnc3c(N)ncnc32)[C@H](O)[C@@H]1O
Activity [3]: Active | Activity (Flp-In-CHO [4]): inactive | Activity [5]: 57% | Activity (Flp-In-CHO [1]): inactive | ΔTm [6]: 4 °C | Activity [7]: 108% | Tm [8]: 38.7 °C | Activity [9]: 99%

OC[C@H]1O[C@@H](n2cnc3c(NCCN=C=S)ncnc32)[C@H](O)[C@@H]1O
Activity (Flp-In-CHO [1]): inactive | EC50 (Adenosine receptor A1 [2]): 158 nM

O=C(NCc1ccc(Nc2ncnc3c2ncn3[C@@H]2O[C@H](CO)[C@@H](O)[C@H]2O)cc1)c1ccc(S(=O)(=O)F)cc1
Activity [3]: Active | Activity (Flp-In-CHO [4]): inactive | Activity [10]: Active | Activity [5]: 134% | EC50 (Adenosine receptor A2b): 117 nM | EC50 (Adenosine receptor A1 [11]): 0.912 nM | Activity (Flp-In-CHO [1]): inactive | EC50 (Adenosine receptor A3): 135 nM | EC50 (Adenosine receptor A1 [2]): 1 nM | Activity ([7]; filed as agonist): 16% | Tm [8]: 46.7 °C | Activity ([9]; filed as agonist): Active

OC[C@H]1O[C@@H](n2cnc3c(NCCCCCCNC(=S)Nc4ccc(N=C=S)cc4)ncnc32)[C@H](O)[C@@H]1O
Activity (Flp-In-CHO [1]): inactive

OC[C@H]1O[C@@H](n2cnc3c(Nc4ccc(CN=C=S)cc4)ncnc32)[C@H](O)[C@@H]1O
Activity [3]: Active | Activity (Flp-In-CHO [4]): inactive | Activity [10]: Active | EC50 (Adenosine receptor A2a): 646 nM | EC50 (Adenosine receptor A2b): 708 nM | EC50 (Adenosine receptor A1 [11]): 269 nM | Activity (Flp-In-CHO [1]): inactive | EC50 (Adenosine receptor A3): 347 nM | EC50 (Adenosine receptor A1 [2]): 20 nM | Tm [8]: 42.7 °C

O=C(NCCCCCCNc1ncnc2c1ncn2[C@@H]1O[C@H](CO)[C@@H](O)[C@H]1O)c1ccc(S(=O)(=O)F)cc1
Activity (Flp-In-CHO [1]): inactive

OC[C@H]1O[C@@H](n2cnc3c(Nc4ccc(CNC(=S)Nc5ccc(N=C=S)cc5)cc4)ncnc32)[C@H](O)[C@@H]1O
Activity [3]: Active | Activity (Flp-In-CHO [4]): inactive | Activity [10]: Active | Activity [5]: 124% | EC50 (Adenosine receptor A2a): 67.6 nM | EC50 (Adenosine receptor A2b): 224 nM | EC50 (Adenosine receptor A1 [11]): 55 nM | Activity (Flp-In-CHO [1]): inactive | EC50 (Adenosine receptor A3): 44.7 nM | EC50 (Adenosine receptor A1 [2]): 1.58 nM | Activity ([7]; filed as agonist): 8% | Tm [8]: 46.6 °C | Activity ([9]; filed as agonist): Active

OC[C@H]1O[C@@H](n2cnc3c(NCCCCCCCCCCNC(=S)Nc4ccc(N=C=S)cc4)ncnc32)[C@H](O)[C@@H]1O
Activity (Flp-In-CHO [1]): inactive

O=C(NCCNc1ncnc2c1ncn2[C@@H]1O[C@H](CO)[C@@H](O)[C@H]1O)C1=CC2C=CC1CC2 (stereo partly drawn)
Activity (Flp-In-CHO [1]): inactive

OC[C@H]1O[C@@H](n2cnc3c(NCCNC(=S)Nc4ccc(N=C=S)cc4)ncnc32)[C@H](O)[C@@H]1O
Activity [10]: Active | Activity (Flp-In-CHO [1]): inactive | EC50 (Adenosine receptor A1 [2]): 3.16 nM

OC[C@H]1O[C@@H](n2cnc3c(NCCCCCCN=C=S)ncnc32)[C@H](O)[C@@H]1O
Activity (Flp-In-CHO [1]): inactive

O[C@H]1CC[C@H](Nc2nc(-c3ccccc3)nc3[nH]ccc23)CC1
Activity ([9]; filed as agonist): 37%

OC[C@H]1O[C@@H](n2cnc3c(NCCCCCCCCCCN=C=S)ncnc32)[C@H](O)[C@@H]1O
Activity [3]: Active | Activity (Flp-In-CHO [1]): inactive | EC50 (Adenosine receptor A1 [2]): 79.4 nM

O=C(NCc1ccc(Nc2ncnc3c2ncn3[C@@H]2O[C@H](CO)[C@@H](O)[C@H]2O)cc1)C1=CC2C=CC1CC2 (stereo partly drawn)
Activity [3]: Active | Activity (Flp-In-CHO [1]): inactive | EC50 (Adenosine receptor A1 [2]): 1.58 nM

O=C(NCCCCCCNc1ncnc2c1ncn2[C@@H]1O[C@H](CO)[C@@H](O)[C@H]1O)C1=CC2C=CC1CC2 (stereo partly drawn)
Activity (Flp-In-CHO [1]): inactive | EC50 (Adenosine receptor A1 [2]): 15.8 nM

CCCn1c(=O)c2nc(C3CCCC3)[nH]c2n(CCCOC(=O)c2ccc(S(=O)(=O)F)cc2)c1=O
Activity ([5]; filed as agonist): 37% | Activity ([7]; filed as agonist): 2% | Activity ([9]; filed as agonist): 32%

O=C(NCCCCCCCCCCNc1ncnc2c1ncn2[C@@H]1O[C@H](CO)[C@@H](O)[C@H]1O)c1ccc(S(=O)(=O)F)cc1
Activity (Flp-In-CHO [1]): inactive
